Experimental data from paper PMC11056977 (Journal of Medicinal Chemistry, 2024).
Ends that are not written are not given here.

Experiments:
BRD4 = test: Immunoblotting of BRD4 protein; format: cell-based; settings: MCF7 cells, MZ1 1 μM, 24 h, compared with TAT-PiET-PROTAC 10 μM
[1] = test system: MCF7 cell-derived xenografts; test: MCF7 cell-derived xenograft mouse model; format: in vivo, BALB/c nude mice; settings: tumor samples, 25 mg/kg ip every 2 days
Summary of the method: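 Female BALB/c nude mice (4–6 weeks) implanted subcutaneously with 5 × 10^6 MCF7 cells in PBS, with estrogen (E2, 10–2 M) brushed on every 2 days. Randomized at ~50 mm3 tumor volume. Test peptide was given in normal saline, 25 mg/kg i.p., every 2 days. Tumor lysates (Tris-HCl pH 7.4, NaCl, EDTA, 1% Triton X-100) were immunoblotted after 10% SDS-PAGE.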

[2] = test system: MDA-MB-231 cell-derived xenografts; test: MDA-MB-231 cell-derived xenograft mouse model; format: in vivo, BALB/c nude mice; settings: tumor samples, 25 mg/kg ip every 2 days
Summary of the method: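 Female BALB/c nude mice (4–6 weeks) were implanted subcutaneously with 5 × 10^6 MDA-MB-231 cells in PBS and randomized at ~50 mm3. Peptide in normal saline was given at 25 mg/kg i.p. every 2 days. Tumours were analysed by RT-qPCR for c-Myc, N-myc and CCND1 (three biological repeats).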

[3] = test system: c-Myc, N-myc, CCND1 expression in MCF7 cells; test: RT-qPCR and immunoblotting of BRD4/JMJD6 target genes, MCF7 cells; format: cell-based; settings: 10 μM 6 h in cells; xenograft tumor samples; RT-qPCR
[4] = test system: c-Myc, N-myc, CCND1 expression in MDA-MB-231 cells; test: RT-qPCR and immunoblotting of BRD4/JMJD6 target genes, MDA-MB-231 cells; format: cell-based; settings: 10 μM 6 h in cells; xenograft tumor samples; RT-qPCR
[5] = test system: tamoxifen-resistant MCF7 cells; test: Cell proliferation and colony formation, tamoxifen-resistant MCF7; format: cell-based; settings: peptide inhibitors 10 μM, tamoxifen 3 μM, cell proliferation and colony formation assay
Summary of the method: (§1)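 Resistant lines (MCF7 in DMEM; T47D in RPMI-1640; 10% FBS, 37 °C, 5% CO2) given peptide inhibitor 10 μM and tamoxifen 3 μM, alone or combined. Proliferation: 2 × 10^3 cells/well for the days indicated, then tetrazolium (CellTiter 96 Aqueous One) reagent for 1 h at 37 °C and absorbance at 490 nm. Colonies: 1 × 10^3 cells/well for 2 weeks, crystal violet stain dissolved in 10% acetic acid, read at 590 nm.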

[6] = test system: tamoxifen-resistant T47D cells; test: Cell proliferation and colony formation, tamoxifen-resistant T47D; format: cell-based; settings: peptide inhibitors 10 μM, tamoxifen 3 μM, cell proliferation and colony formation assay
Summary of the method: as §1

Compound | degradation of full-length BRD4 protein (BRD4) | c-Myc, N-myc, and CCND1 mRNA and protein levels in MCF7 cell-derived xenografts [1] | degradation of BRD4 and JMJD6 in MCF7 cell-derived xenografts ([1]; immunoblot) | c-Myc, N-myc, and CCND1 mRNA and protein levels in MDA-MB-231 cell-derived xenografts [2] | degradation of BRD4 and JMJD6 in MDA-MB-231 cell-derived xenografts ([2]; immunoblot) | mRNA levels of BRD4 or JMJD6, MCF7 (culture cells or xenografts) [3] | mRNA levels of BRD4 or JMJD6, MDA-MB-231 (culture cells or xenografts) [4] | resensitization of tamoxifen-resistant MCF7 cells to tamoxifen [5] | sensitivity of tamoxifen-resistant T47D cells to tamoxifen [6]
Cc1ncsc1-c1ccc(CNC(=O)[C@@H]2C[C@@H](O)CN2C(=O)[C@@H](NC(=O)COCCOCCOCCNC(=O)C[C@@H]2N=C(c3ccc(Cl)cc3)c3c(sc(C)c3C)-n3c(C)nnc32)C(C)(C)C)cc1 [MZ1] | induced the degradation of full-length BRD4 protein as effectively as TAT-PiET-PROTAC (10 μM) | – | – | – | – | – | – | – | –
TAT-PiET-PROTAC: PROTAC-modified TAT-PiET: VHL ligand peptide joined by AHX to the C-terminus (YGRKKRRQRRRRNQKFKCGE; not fully specified (C-terminus)) | – | significant decrease | induced the degradation of BRD4 and JMJD6 in xenografts | significant decrease | induced the degradation of BRD4 and JMJD6 in xenografts | did not affect | did not affect | resensitized | became sensitive to tamoxifen
YGRKKRRQRRRRNQKFKCGE [TAT-PiET] | – | significant decrease | – | significant decrease | – | did not affect | did not affect | resensitized | became sensitive to tamoxifen
